Our source for the IC50 and inhibition values is ChEMBL document CHEMBL2406959, “Synthesis and evaluation of diaryl sulfides and diaryl selenide compounds for antitubulin and cytotoxic activity” (Bioorg Med Chem Lett, 2013).

A short description of assay [1]: Cytotoxicity against human 786 cells after 48 hrs by sulforhodamine B assay. In kind it is functional, cell-based. A digest of the protocol: (§1)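 Human 786 (kidney), HT-29 (colon) and PC-3 (prostate) cancer cells exposed to compounds for 48 h at 37 °C.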
The test system of the next assay is HT-29. Briefly: Cytotoxicity against human HT-29 cells after 48 hrs by sulforhodamine B assay. In kind it is functional, cell-based. The note with it: HT-29, 48 h. A digest of the protocol:
as §1
In general terms: Sulforhodamine B stains cellular protein and so reports cell mass.

Assay [2] is filed under the species Bos taurus. The experiment in a line: Displacement of [3H]colchicine from bovine brain tubulin at 5 uM after 10 mins by scintillation counting analysis relative to control.
For another assay, the system named is PC-3. Briefly: Cytotoxicity against human PC3 cells after 48 hrs by sulforhodamine B assay. To be noted: PC-3, 48 h. It is filed as functional, cell-based.
In another assay the test system is MCF7. The experiment in a line: Cytotoxicity against human MCF7 cells after 96 hrs by sulforhodamine B assay. In kind it is functional, cell-based. To be noted: MCF7, 96 h. A digest of the protocol: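 Human MCF-7 breast cancer cells incubated with compounds for 96 h at 37 °C.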
A short description of assay [3]: Inhibition of bovine brain tubulin polymerization incubated for 15 mins prior to GTP addition measured after 20 mins by spectrophotometry. Also on record: species or system Bos taurus.
The next assay concerns the target Tubulin. The experiment in a line: Inhibition of tubulin (unknown origin) polymerization after 20 mins. In kind it is protein-complex assay, Homo sapiens.
Assay [4] is filed under the species Bos taurus. The experiment in a line: Displacement of [3H]colchicine from bovine brain tubulin at 1 uM after 10 mins by scintillation counting analysis relative to control.

For `COc1ccc(Sc2cc(OC)c(OC)c(OC)c2)cc1[N+](=O)[O-]`, the IC50 in assay [1] came out at 1710 nM; with HT-29 it was 630 nM; with PC-3, 200 nM; with MCF7 it was 1000 nM; in assay [3], 2800 nM. The same compound returned an inhibition in the assay listed under Bos taurus [2] of 58%.
In turn, `COc1ccc(/C=C\c2cc(OC)c(OC)c(OC)c2)cc1[N+](=O)[O-]` returned an IC50 at Tubulin of 1800 nM.
Take `COc1ccc([Se]c2cc(OC)c(OC)c(OC)c2)cc1`: the inhibition was 74% in the assay listed under Bos taurus [4] and 94% in the assay listed under Bos taurus [2]. The IC50 worked out at 680 nM in assay [1]; 280 nM with HT-29; 80 nM in the assay on PC-3; 10 nM in the assay with MCF7; 620 nM in assay [3].
`COc1cccc2c1C(=O)c1c(O)c3c(c(O)c1C2=O)C[C@@](O)(C(=O)CO)C[C@@H]3O[C@H]1C[C@H](N)[C@H](O)[C@H](C)O1` [DOXORUBICIN]: the IC50 in assay [1] came to 330 nM; in the assay with HT-29 it was 440 nM.
On to `COc1ccc([Se][Se]c2ccc(OC)cc2)cc1`, for which the IC50 in assay [1] is 20700 nM; with HT-29, 59500 nM; in the assay on PC-3, 1990 nM; with MCF7, above 10000 nM; in assay [3] it was 1700 nM. For the same compound, the inhibition in the assay filed under Bos taurus [2] turned out to be 34%.
Take `COc1ccc(Sc2cc(OC)c(OC)c(OC)c2)cc1N`: the inhibition in the assay listed under Bos taurus [4] came to 74%; in the assay listed under Bos taurus [2], 95%. For the same compound, the IC50 in assay [1] came to 1240 nM; in the assay on HT-29, 1310 nM; in the assay on PC-3, 530 nM; with MCF7, 8 nM; in assay [3], 740 nM.
`COc1ccc(/C=C\c2cc(OC)c(OC)c(OC)c2)cc1O` [COMBRETASTATIN A4]: the results for the IC50 (in assay [1]; in the assay with PC-3; with MCF7) were 5000 nM, 1000 nM and 6 nM, respectively.
On to `COc1ccc([Se]c2ccc(OC)cc2)cc1`, for which the IC50 in the assay with HT-29 was 210000 nM; in the assay on PC-3 it was 8800 nM; with MCF7 it was above 10000 nM; in assay [3], above 20000 nM.
On to `COc1cc(SSc2cc(OC)c(OC)c(OC)c2)cc(OC)c1OC`, for which the IC50 in assay [1] is 112000 nM; with HT-29, 76500 nM; in the assay on PC-3, 6750 nM; in the assay on MCF7, above 10000 nM; in assay [3], 5400 nM. The inhibition in the assay filed under Bos taurus [2] is 9%.

By IC50 is commonly meant the concentration needed to halve the response being measured. A low value points to greater potency. Broadly, the inhibition is the percentage by which the read-out fell short of the control. Higher therefore signals a response far below the control.
